# According to ChEMBL document CHEMBL1777776, “Identification of 2-mercaptohexanoic acids as dual inhibitors of 5-lipoxygenase and microsomal prostaglandin E₂ synthase-1” (Bioorg Med Chem, 2011):
# Calls of active or inactive are those of the source. No cut-off for these calls is given here.
# Columns and labels:
# [1] = target: T1, Polyunsaturated fatty acid 5-lipoxygenase (Homo sapiens) (UniProt P09917); experiment: Inhibition of 5-lipoxygenase in A23187-stimulated human PMNL assessed as residual activity by measuring enzyme product formation at 10 uM preincubated 15 mins by RP-HPLC analysis in presence of exogenous arachidonic acid
# T1 sequence (whole entry): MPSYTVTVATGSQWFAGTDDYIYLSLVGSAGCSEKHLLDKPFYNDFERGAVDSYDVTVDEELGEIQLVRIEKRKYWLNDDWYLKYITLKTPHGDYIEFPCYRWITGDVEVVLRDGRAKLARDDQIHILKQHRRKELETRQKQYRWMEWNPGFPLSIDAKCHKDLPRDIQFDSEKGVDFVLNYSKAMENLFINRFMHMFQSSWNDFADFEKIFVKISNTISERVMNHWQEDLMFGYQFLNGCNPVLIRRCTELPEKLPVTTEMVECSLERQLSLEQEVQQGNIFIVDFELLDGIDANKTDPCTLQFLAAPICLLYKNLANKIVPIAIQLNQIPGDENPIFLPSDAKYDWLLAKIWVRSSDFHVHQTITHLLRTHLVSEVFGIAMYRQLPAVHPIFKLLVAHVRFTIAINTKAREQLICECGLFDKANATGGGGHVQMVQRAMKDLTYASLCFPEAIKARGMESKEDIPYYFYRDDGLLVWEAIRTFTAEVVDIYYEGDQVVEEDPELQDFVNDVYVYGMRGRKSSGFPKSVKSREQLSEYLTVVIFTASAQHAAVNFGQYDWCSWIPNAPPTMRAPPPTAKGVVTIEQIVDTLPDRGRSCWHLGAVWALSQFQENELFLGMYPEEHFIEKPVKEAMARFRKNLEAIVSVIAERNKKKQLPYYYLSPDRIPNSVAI
# In short: (§1)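 Freshly isolated human PMNL (5 × 10⁶/ml PGC buffer: PBS pH 7.4, 1 mg/ml glucose, 1 mM CaCl₂) preincubated with compound 15 min at 37 °C. Stimulated with 2.5 µM A23187 plus exogenous AA for 10 min at 37 °C. Stopped with methanol, PGB₁ added as internal standard, lipoxygenase products analysed by HPLC. Mean of n = 3–5.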
# [2] = target: T2, Polyunsaturated fatty acid 5-lipoxygenase (Homo sapiens, UniProt P09917); experiment: Inhibition of human recombinant 5-lipoxygenase expressed in Escherichia coli BL21 assessed as enzyme product formation using arachidonic acid as substrate after 10 mins by RP-HPLC analysis
# T2 sequence (P09917 whole entry): T1 sequence (whole entry)
# In short: (§2)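 Human 5-LO expressed in E. coli BL21 (pT3-5LO), affinity-purified and used at once. 0.5 µg enzyme in 1 ml PBS/EDTA with 1 mM ATP preincubated with compound 5–10 min at 4 °C, then warmed 30 s at 37 °C. Reaction started with 2 mM CaCl₂ and AA (routinely 20 µM), with or without 1 µM 13(S)-HpODE. Run 10 min at 37 °C, stopped with ice-cold methanol, products analysed by HPLC. Washout: 10-fold dilution (10 to 1 µM).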
# [3] = target: T1, Polyunsaturated fatty acid 5-lipoxygenase (Homo sapiens); experiment: Inhibition of human recombinant 5-lipoxygenase expressed in Escherichia coli BL21 assessed as residual activity by measuring enzyme product formation using arachidonic acid as substrate at 10 uM after 10 mins by RP-HPLC analysis; in short: as §2
# A549 = experiment: Cytotoxicity against human A549 cells assessed as cell viability at 10 uM after 16 hrs by MTT assay; format: cell-based; details: a549, 5 h, in the assay text read “5 hrs” for “16 hrs”
# In short: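 A549 cells plated at 4 × 10⁴ cells per well, incubated 16 h at 37 °C, 5% CO₂, then exposed to 10 µM compound or DMSO (≤0.3% final) for 5 h. MTT added for 4 h, formazan solubilized with SDS in 20 mM HCl, absorbance at 595 nm read relative to vehicle-treated cells.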
# [4] = target: T2, Polyunsaturated fatty acid 5-lipoxygenase; experiment: Inhibition of 5-lipoxygenase in A23187-stimulated human PMNL assessed as enzyme product formation preincubated 15 mins by RP-HPLC analysis in presence of exogenous arachidonic acid; in short: as §1
# Prostaglandin E synthase = target: T3, Prostaglandin E synthase (Homo sapiens, UniProt O14684); experiment: Inhibition of mPGES-1 in human IL-1beta-stimulated A549 cell microsomes assessed as reduction of PGE2 formation from PGH2 after 15 mins; set-up: species or system Microsome
# T3 sequence (O14684 whole entry): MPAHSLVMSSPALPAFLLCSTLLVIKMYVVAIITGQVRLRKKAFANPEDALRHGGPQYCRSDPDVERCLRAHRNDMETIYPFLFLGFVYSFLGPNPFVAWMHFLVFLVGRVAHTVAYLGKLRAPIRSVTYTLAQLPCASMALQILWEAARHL
# In short: (§3)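 Microsomes from A549 cells stimulated 72 h with IL-1β (1 ng/ml), diluted to 50 µg/ml in 0.1 M potassium phosphate pH 7.4 with 2.5 mM glutathione. Preincubated with compound (1% DMSO final) 15 min at 4 °C. Reaction started with 20 µM PGH₂, run 1 min at 4 °C, stopped with FeCl₂/citric acid containing 11β-PGE₂; PGE₂ quantified. Mean of n = 3–5.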
# [5] = target: T4, Prostaglandin E synthase (Homo sapiens) (UniProt O14684); experiment: Inhibition of mPGES-1 in human IL-1beta-stimulated A549 cell microsomes assessed as residual activity by measuring reduction of PGE2 formation from PGH2 at 10 uM after 15 mins; details: Microsome; in short: as §3
# T4 sequence (whole entry): T3 sequence (O14684 whole entry)
# [6] = target: T5, Prostaglandin G/H synthase 1 (Ovis aries) (UniProt P05979); experiment: Inhibition of ovine COX1 assessed as residual activity at 10 uM after 5 mins
# T5 sequence (whole entry): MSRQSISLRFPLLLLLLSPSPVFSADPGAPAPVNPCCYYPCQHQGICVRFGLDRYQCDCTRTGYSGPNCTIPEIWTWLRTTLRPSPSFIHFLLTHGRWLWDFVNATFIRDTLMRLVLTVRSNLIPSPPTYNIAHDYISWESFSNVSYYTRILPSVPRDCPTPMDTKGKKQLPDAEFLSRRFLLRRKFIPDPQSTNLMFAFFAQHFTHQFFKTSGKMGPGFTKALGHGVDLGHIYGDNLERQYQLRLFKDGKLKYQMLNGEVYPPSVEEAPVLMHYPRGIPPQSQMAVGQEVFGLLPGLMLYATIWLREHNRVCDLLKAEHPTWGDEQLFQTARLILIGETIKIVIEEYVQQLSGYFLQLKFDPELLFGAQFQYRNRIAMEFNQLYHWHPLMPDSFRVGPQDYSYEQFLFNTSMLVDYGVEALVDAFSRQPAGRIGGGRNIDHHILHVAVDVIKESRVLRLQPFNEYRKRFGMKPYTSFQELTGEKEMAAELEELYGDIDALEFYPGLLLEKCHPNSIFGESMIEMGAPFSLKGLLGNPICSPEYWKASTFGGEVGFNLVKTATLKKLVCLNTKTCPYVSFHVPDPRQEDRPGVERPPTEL
# In short: (§4)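 Ovine COX-1 (50 units) or human recombinant COX-2 (20 units) in 1 ml 100 mM Tris pH 8 with 5 mM glutathione, 5 µM haemoglobin and 100 µM EDTA. Preincubated with 10 µM compound 5 min at 4 °C, warmed 60 s at 37 °C. Started with AA (5 µM for COX-1, 2 µM for COX-2), run 5 min at 37 °C. 12-HHT extracted and analysed by HPLC. n = 3.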
# [7] = target: T6, Prostaglandin G/H synthase 2 (Homo sapiens) (UniProt P35354); experiment: Inhibition of human recombinant COX2 assessed as residual activity at 10 uM after 5 mins; in short: as §4
# T6 sequence (whole entry): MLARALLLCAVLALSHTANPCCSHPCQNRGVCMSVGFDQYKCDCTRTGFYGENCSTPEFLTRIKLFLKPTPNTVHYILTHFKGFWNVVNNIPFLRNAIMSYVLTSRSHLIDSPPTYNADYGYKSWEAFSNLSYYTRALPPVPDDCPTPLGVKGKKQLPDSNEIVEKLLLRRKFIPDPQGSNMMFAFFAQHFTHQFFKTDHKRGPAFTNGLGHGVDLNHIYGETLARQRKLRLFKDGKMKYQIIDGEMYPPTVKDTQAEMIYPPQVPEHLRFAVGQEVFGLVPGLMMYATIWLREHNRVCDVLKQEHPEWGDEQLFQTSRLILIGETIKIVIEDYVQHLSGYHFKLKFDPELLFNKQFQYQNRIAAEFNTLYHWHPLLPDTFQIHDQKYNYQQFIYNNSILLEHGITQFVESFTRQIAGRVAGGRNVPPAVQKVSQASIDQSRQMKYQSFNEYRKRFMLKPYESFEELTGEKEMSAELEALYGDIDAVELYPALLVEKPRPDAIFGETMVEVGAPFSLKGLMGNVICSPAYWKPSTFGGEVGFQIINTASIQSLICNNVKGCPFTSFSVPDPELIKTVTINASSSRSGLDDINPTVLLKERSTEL
Compound,Activity [1] [%],IC50 [2] [µM],Activity [3] [%],IC50 [4] [µM],IC50 (Prostaglandin E synthase) [µM],inhibition [5],Activity [5] [%],Activity [6] [%],inhibition [7],Activity (A549)
CCCCC(Sc1ccc(OCCCOc2cccc3c2CCCC3)cc1)C(=O)OCC (centres undefined),87.4,> 10,79.4,> 10,–,–,–,–,–,Non-toxic
CCCCC(Sc1ccc(OCCCOc2ccc3ncccc3c2)cc1)C(=O)O (centres undefined),92.2,> 10,59,> 10,> 10,inactive,–,–,–,Non-toxic
CCCCC(Sc1ccc(OCCCOc2ccccc2)cc1)C(=O)O (centres undefined),–,> 10,69.4,9.5,> 10,–,81.9,–,–,Non-toxic
CCCC/C(=C\c1ccc(OCCCOc2cccc(C)c2C)cc1)C(=O)O,–,> 10,88.9,1.6,> 10,–,28.3,–,–,Non-toxic
CCCCC(Sc1ccc(OCCCOc2ccc(C)cc2)cc1)C(=O)O (centres undefined),–,> 10,67.6,5.2,9.3,–,–,–,–,Non-toxic
CCCCC(Sc1ccc(OCCCOc2cccc(C(F)(F)F)c2)cc1)C(=O)O (centres undefined),–,9.8,–,1.6,2,–,–,–,–,Non-toxic
CCCCC(Sc1ccc(OCCCOc2cccc(C)c2)cc1)C(=O)O (centres undefined),–,> 10,79.3,4.8,> 10,–,58,–,–,Non-toxic
CCCC[C@H](Sc1ccc(OCCCOc2cccc(C)c2C)cc1)C(=O)O,–,8.2,–,2,4.6,–,–,–,–,Non-toxic
Cc1cccc(OCCCOc2ccc(SCC(=O)O)cc2)c1C,69.6,> 10,72.4,> 10,> 10,–,75.4,–,–,Non-toxic

# The next lines start with results.
Activity [1] [%],IC50 [2] [µM],Activity [3] [%],IC50 [4] [µM],IC50 (Prostaglandin E synthase) [µM],inhibition [5],Activity [5] [%],Activity [6] [%],inhibition [7],Compound,Activity (A549)
–,6,–,1.4,2.7,–,–,–,–,CCCCC(Sc1ccc(OCCCOc2cccc(C(C)C)c2)cc1)C(=O)O (centres undefined),Non-toxic
–,> 10,58.3,4.8,8.8,–,–,–,–,CCCCC(Sc1ccc(OCCCOc2ccccc2C)cc1)C(=O)O (centres undefined),Non-toxic
–,2,–,1.5,1.7,–,–,71.3,inactive,CCCCC(Sc1ccc(OCCCOc2ccc(Cl)c(C(F)(F)F)c2)cc1)C(=O)O (centres undefined),Non-toxic
79.3,> 10,59.2,> 10,9.4,–,–,–,–,CCCCC(Sc1ccc(OCCCOc2ccc(Cl)cc2OC)cc1)C(=O)O (centres undefined),Non-toxic
91.5,> 10,83,> 10,–,–,–,–,–,CCCCC(Sc1ccc(OCCCOc2ccc(-c3ccccc3)cc2)cc1)C(=O)OCC (centres undefined),Non-toxic
–,10,–,1.1,4.2,–,–,–,–,CCCC[C@@H](Sc1ccc(OCCCOc2cccc(C)c2C)cc1)C(=O)O,Non-toxic
–,> 10,67.7,4.8,> 10,–,59.1,–,–,CCCCC(Sc1ccc(OCCCOc2cccc(OC)c2)cc1)C(=O)O (centres undefined),Non-toxic
–,7.8,–,1.6,4.1,–,–,–,–,CCCCC(Sc1ccc(OCCCOc2ccccc2C(C)C)cc1)C(=O)O (centres undefined),Non-toxic
–,8.8,–,3,2.9,–,–,–,–,CCCCC(Sc1ccc(OCCCOc2cccc(C)c2C)cc1)C(=O)O (centres undefined),Non-toxic
80,> 10,81.8,> 10,> 10,–,83.9,–,–,Cc1cccc(OCCCOc2ccc(CCC(=O)O)cc2)c1C,Non-toxic
57.4,> 10,79.4,> 10,> 10,–,88.3,–,–,CCCCC(Sc1ccc(OCCCOc2ccccc2OC)cc1)C(=O)O (centres undefined),Non-toxic
–,> 10,70.8,2,7.1,–,–,–,–,CCCCC(Cc1ccc(OCCCOc2cccc(C)c2C)cc1)C(=O)O (centres undefined),Non-toxic
–,> 10,68.3,0.8,> 10,–,83.9,–,–,CCCCC(Sc1ccc(OCCCOc2ccc3ncccc3c2)cc1)C(=O)OCC (centres undefined),Non-toxic
